Test results taken from article PMC3528315 (The FASEB Journal, 2013).
Entries after “also recorded” stand apart in the source; their conditions may differ. Read-outs that look alike come from different tables or passages of the source.

How the values were obtained:
DA rats = conditions: cited from earlier work
[1] = tested on: circulating polyclonal anti-MBP Abs from DA rats; format: binding; conditions: SPR; DA rats immunized with MBP63–81
IFNγ = experiment: Immunostaining of spinal cord for IFNγ; format: in vivo, DA rats; conditions: immunohistochemistry
In short: (§1)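 EAE DA rats with symptoms got single daily subcutaneous injections of liposome formulations, reference drug or placebo for 6 d and were followed for 28 d. Spinal cords were fixed, dehydrated and paraffin-embedded, and sections were immunostained for IL-2, IFNγ or BDNF per the antibody makers' protocols. Scoring was blinded, against nonimmunized rats and untreated EAE rats.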

[2] = tested on: autoAbs to full-length MBP; experiment: Serum anti-MBP autoAbs; format: in vivo, DA rats; conditions: ELISA, vs control/placebo group
In short: (§2)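 Wells were coated overnight at 4°C with MBP or Trx-fused MBP peptides (10 μg/ml, 100 mM carbonate/bicarbonate, pH 9.0) and blocked with 2% BSA for 1 h at 37°C. Rat sera were diluted 100- to 50,000-fold in PBS-Tween/0.5% BSA, with 5 USP units/ml heparin for MBP, and incubated 1 h at 37°C. HRP anti-rat (1:4000, 1 h, 37°C) and TMB followed, with a phosphoric acid stop and OD₄₅₀ read-out.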

[3] = tested on: autoAbs to MBP epitope 81–103; experiment: Serum autoAbs; format: in vivo, DA rats; conditions: ELISA, vs control/placebo group
In short: as §2

DA rats with EAE [4] = experiment: EAE treatment with mSUV-encapsulated MBP peptides, disease scores; format: in vivo, Dark Agouti (DA) rats; conditions: for disease course / therapeutic effect in words: 6 daily s.c. injections from d 7 after EAE induction, mean disease score; for delta: ranking of overall difference in MDS from the placebo group: ascending series, placebo = empty mSUV
[5] = tested on: autoAbs to MBP epitope 146–170; experiment: Serum autoAbs; format: in vivo, DA rats; conditions: ELISA, vs control/placebo group
In short: as §2

IL-2 = experiment: Immunostaining of spinal cord for IL-2; format: in vivo, DA rats; conditions: immunohistochemistry
In short: as §1

BDNF = experiment: Immunostaining of CNS / spinal cord for BDNF; format: in vivo, DA rats; conditions: immunohistochemistry, vs placebo
In short: as §1

[6] = tested on: regulatory Th2 cells; BDNF expression; conditions: cited from earlier work
[7] = tested on: Spinal cords of DA rats with EAE; experiment: Spinal cord histology, gliosis and demyelination; format: in vivo, Dark Agouti (DA) rats
In short: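 Symptomatic EAE DA rats were dosed subcutaneously once daily for 6 d and followed for 28 d. Paraffin-embedded spinal cord sections were stained with hematoxylin–eosin and luxol fast blue and scored blind on 0–3 scales. Gliosis grades were mild (5–10 cells/focus), moderate (10–50 cells/focus) and severe (>50 cells/focus), and demyelination ran from none (0) to severe (3).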

DA rats with EAE [8] = experiment: EAE treatment with p1 as such or encapsulated in SUV / mSUV; format: in vivo, Dark Agouti (DA) rats; conditions: s.c.; mean disease score vs no treatment; p1 n=8, p1 SUV n=10, p1 mSUV n=9

In the case of “GPBP62–84: fragment of the guinea pig myelin basic protein (HAARTTHYGSLPQKSQRSQDENP; UniProt P25188 62-84, looked up, fragment)”, the “capability to induce EAE in DA rats” value (DA rats) is listed as “capable to induce EAE in DA rats”.
For “GPBP68–88: fragment of the guinea pig myelin basic protein (HYGSLPQKSQRSQDENPVVHF; UniProt P25188 68-88, looked up, fragment)”, the “capability to induce EAE in DA rats” value (DA rats) is listed as “slightly”.
For “MBP62–75: major encephalitogenic peptide in DA rats (WLKQSRSPLPSHAR; UniProt P02688 62-75, looked up, fragment)”, the “immunodominance of encephalitogenic peptide in DA rats” value (DA rats) is listed as “not immunodominant”.
In the case of MDHARHGFLPRH, the “binding of autoAbs” value [1] is reported as “not detected”.
In the case of glatiramer acetate [Copaxone], the “IFNγ in spinal cord” value (IFNγ) is reported as “significantly down-regulated”, the “serum concentration of autoAbs to full-length MBP” value [2] is reported as “significant decrease” and the “serum autoAbs to MBP epitope 81–103” value [3] is reported as “down-regulated”. For the same substance, the “median maximum disease score vs placebo” value (DA rats with EAE [4]; 6 daily s.c. injections from d 7, Wilcoxon test, P < 0.05) was “significantly differed from the placebo group”, the “disease course / therapeutic effect in words” value (DA rats with EAE [4]) was “significantly suppressed protracted EAE” and the “delta: ranking of overall difference in MDS from the placebo group” value (DA rats with EAE [4]) was “p1 ≪ p2 mSUV ≈ p3 mSUV < p1 mSUV ≈ Copaxone < p123 mSUV”. For the same substance, the “serum autoAbs to MBP epitope 146–170” value [5] was “down-regulated”, the “IL-2 in spinal cord” value (IL-2) was “significantly down-regulated” and the “BDNF in CNS” value (BDNF) was “enhanced production of BDNF”. For the same substance, the “induction of regulatory Th2 cells, cytokines and BDNF” value [6] was “known to stimulate BDNF expression”, the “induction of regulatory Th2 cells, cytokines and BDNF” value ([6]; listed as glatiramer acetate) was “induces the population of regulatory Th2 cells to become capable of crossing the BBB and producing anti-inflammatory cytokines IL-4, IL-6, IL-10, and brain-derived neurotrophic factor” and the “degree of demyelination, luxol fast blue staining” value [7] was “reduced”.
For “p1: immunodominant MBP peptide MBP46–62, as such (without liposomes) (FGEADANQNNGTSSQDT; UniProt P02686 46-62, looked up, fragment)”, the “disease course / therapeutic effect in words” value (DA rats with EAE [4]) was “no therapeutic effect; also recorded: no detectable therapeutic activity”, the “delta: ranking of overall difference in MDS from the placebo group” value (DA rats with EAE [4]) was “p1 ≪ p2 mSUV ≈ p3 mSUV < p1 mSUV ≈ Copaxone < p123 mSUV” and the “therapeutic effect on EAE” value (DA rats with EAE [8]) was “no detectable therapeutic effect”.
